“Also recorded” adds a separate entry of the source. Read-outs that look alike come from different tables or passages of the source.

Series [1] relates to trypsin. The following applies: in words; cited from earlier work.
For series [2], the system named is HIV-1 reverse transcriptase. Put plainly: HIV-1 reverse transcriptase inhibitory activity. The format is biochemical. The following applies: in words.
Series [3] deals with mouse splenocytes. Put plainly: Mitogenic activity. The class given is cell-based. As to conditions: data not shown; Con A positive control.
For series [4], the system named is severe acute respiratory syndrome (SARS) coronavious (CoV) protease. The format is biochemical.
The subject of series [5] is Fusarium oxysporum. In words: Antifungal activity, mycelial growth inhibition, Fusarium oxysporum. The class given is cell-based. Put shortly: (§1)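 Four doses of test peptide were mixed separately into potato dextrose agar at 45 °C and poured into small plates. Each plate then received an equal amount of mycelia, with a buffer-only control. After 72 h at 23 °C, colony area was measured. % inhibition = reduction in colony area relative to the control. IC50 was read from the % reduction versus concentration plot at 50% reduction.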

Series [6] concerns fungal species. Put plainly: Antifungal activity, fungal species in general or not specified. The format is cell-based. The following applies: for antifungal activity: in words.
Series [7] deals with HIV-1 integrase. Put plainly: HIV-1 integrase inhibition. The class given is biochemical. As to conditions: data not shown.
Series [8] is described as follows: Thermal and pH stability of antifungal activity. The class given is physicochemical. As to conditions: for thermostability: antifungal activity after thermal pretreatment. The procedure, abridged: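 Test peptide was pretreated at 0–100 °C for 10 min or at pH 0–3 and 10–14 for 30 min. Ions were also tested. Residual antifungal activity was then measured by the paper-disk assay on potato dextrose agar (2 μg peptide per disk, buffer control disk, 23 °C, 72 h), scoring inhibition crescents.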

In series [9] the test system is trypsin. Put plainly: Trypsin-inhibitory activity. The class given is biochemical.
The test system of the next series is Helminthosporium maydis. In words: Antifungal activity, mycelial growth inhibition, Helminthosporium maydis. The class given is cell-based. The following applies: read-out: IC50 of antifungal activity; potato dextrose agar, 23 °C, 72 h; 50% reduction in area of mycelial colony. Put shortly:
as §1

Series [10] deals with a Helminthosporium species. In words: Antifungal activity, a Helminthosporium species. The class given is cell-based. The following applies: in words. The procedure, abridged: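 Mycelial disk-diffusion assay on potato dextrose agar. After the colony developed, sterile paper disks (0.625 cm) were placed 1 cm from the colony rim. Each disk received test peptide (60 μg or 300 μg) in 20 mM PBS, pH 6.0, and buffer served as the control. Plates were incubated at 23 °C for 72 h and scored for crescents of inhibition around the disks.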

Another series concerns Valsa mali. In words: Antifungal activity, mycelial growth inhibition, Valsa mali. The class given is cell-based. As to conditions: read-out: IC50 of antifungal activity; potato dextrose agar, 23 °C, 72 h; 50% reduction in area of mycelial colony. Put shortly: as §1
The test system of series [11] is tumor cells. In words: Antiproliferative activity on tumor cells, line not specified. The format is cell-based. As to conditions: in words. The procedure, abridged: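 MCF-7 breast cancer and HepG2 hepatoma cells were suspended in RPMI at 2 × 10^4 cells/ml, seeded and incubated for 24 h. Graded concentrations of test peptide in complete RPMI were added for 72 h. MTT (5 mg/ml stock in PBS) was added for 4 h, plates were centrifuged, formazan was dissolved in DMSO and absorbance read at 590 nm.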

Series [12] deals with Mycosphaerella arachidicola. Put plainly: Antifungal activity, mycelial growth inhibition, Mycosphaerella arachidicola. The format is cell-based. The procedure, abridged: as §1
The subject of series [13] is Mycosphaerella arachidicola. The following applies: in words; cited from earlier work.
In series [14] the test system is tumor cells. The following applies: in words; cited from earlier work.
In series [15] the test system is HIV-1 integrase. As to conditions: cited from earlier work.
The test system of series [16] is a Helminthosporium species. The following applies: in words; cited from earlier work.
The test system of series [17] is HIV-1 reverse transcriptase. The following applies: cited from earlier work.
Series [18] concerns mouse splenocytes. The following applies: toward mouse splenocytes; cited from earlier work.
A further series has as its system hepatoma HepG2 cell line. The following applies: read-out: IC50, antiproliferative activity; cited from earlier work.
Series [19] has as its system severe acute respiratory syndrome (SARS) coronavious (CoV) protease. The following applies: cited from earlier work.
Series [20] concerns Fusarium oxysporum. As to conditions: in words; cited from earlier work.
The test system of series [21] is breast cancer MCF-7 cell line. As to conditions: read-out: IC50, antiproliferative activity; cited from earlier work.
The test system of series [22] is fungal species. As to conditions: in words; cited from earlier work.
Setting [23] is: read-out: IC50 of antifungal activity, potato dextrose agar, 23 °C, 72 h, 50% reduction in area of mycelial colony.

For “SECLKEYGGDVGFGFCAPRIYPSFCVQRC [Brassica napus trypsin inhibitor]”, the trypsin inhibitory activity entry in the series with trypsin [1] was “manifest trypsin inhibitory activity”.

As a reminder, the IC50 is the point on the concentration scale where inhibition reaches its midpoint. For “PEGPFQGPKATKPGDLAXQTWGGWXGQTPKY [kale antifungal peptide]”, the “HIV-1 reverse transcriptase inhibitory activity” value in [2] is “HIV-1 reverse transcriptase inhibitory activity; also recorded: potent antiproliferative and HIV-1 reverse transcriptase inhibitory activities”. In addition, in the series on mouse splenocytes [3], the mitogenic activity entry is recorded as “devoid of mitogenic activity”. Besides, the “SARS proteinase inhibitory activity” value in series [4] was “devoid of”. Moreover, in the series with Fusarium oxysporum [5] (in words), the “antifungal activity toward F. oxysporum” value is recorded as “antifungal activity toward F. oxysporum”. The IC50 came to 4.3 µM with Fusarium oxysporum [5] (setting [23]), 2.1 µM in the series on Helminthosporium maydis, 0.15 µM in the series on Valsa mali and 2.4 µM in series [12] (setting [23]). Also, the “antifungal potency compared with other antifungal proteins” value in the series on fungal species [6] (compared with antifungal proteins of refs 31, 32, 40) is “more potent than that of the antifungal proteins”. For the same sequence, the antifungal activity result was “broad spectrum of antifungal activity; also recorded: exhibit antifungal activity” in the series on fungal species [6]; “stable and broad-spectrum antifungal activity” in the series with fungal species [6] (listed as antifungal peptide). In the series on HIV-1 integrase [7], the “HIV-1 integrase inhibitory activity” value was “devoid of”. Moreover, the pH stability result in [8] (antifungal activity after pH pretreatment, in words) is “remarkable thermostability and pH stability”. The thermostability entry is reported as “remarkable thermostability” in series [8] (in words) and “pronounced thermostability” in series [8] (in words, listed as antifungal peptide). The “acid pH range after which antifungal activity was retained” value in series [8] (pH, pretreatment 30 min, tested pH 0–3, paper disk assay, 2 μg peptide per disk) is recorded as 2–3. The “trypsin inhibitory activity toward BAEE” value in the series on trypsin [9] (BAEE as substrate, tested up to 50 μM, detailed data not shown) was “lacked trypsin inhibitory activity”. Moreover, the “trypsin inhibitory activity toward casein” value in the series with trypsin [9] (casein as substrate, tested up to 10 μM, detailed data not shown) is on record as “lacked trypsin inhibitory activity”. The trypsin inhibitory activity entry in the series with trypsin [9] (substrate not specified, in words) is “did not exhibit trypsin inhibitory activity”. The “antifungal activity toward a Helminthosporium species” value in series [10] was “antifungal activity toward F. oxysporum, M. arachidicola and a Helminthosporium species”. For the same sequence, in the series on tumor cells [11], the antiproliferative activity result is on record as “demonstrated antiproliferative activity; also recorded: antiproliferative activity toward tumor cells; also recorded: potent antiproliferative”. Further, the “antifungal activity toward M. arachidicola” value in series [12] (in words) was “antifungal activity toward F. oxysporum, M. arachidicola”.

Consider “ALSCGTVSGNLAACAGYV [B. campestris antifungal peptide]”, for which the “antifungal activity toward M. arachidicola” value in [13] is on record as “antifungal activity toward F. oxysporum, M. arachidicola”. The “antiproliferative activity toward tumor cells” value in the series on tumor cells [14] is “antiproliferative activity toward tumor cells”. Besides, in the series with HIV-1 integrase [15], the “HIV-1 integrase inhibitory activity” value is “Neither kale nor B. campestris antifungal peptide demonstrated HIV-1 integrase inhibitory”. Further, the “antifungal activity toward a Helminthosporium species” value in [16] is “antifungal activity toward F. oxysporum, M. arachidicola and a Helminthosporium species”. In series [17] (in words), the “HIV-1 reverse transcriptase inhibitory activity” value was “HIV-1 reverse transcriptase inhibitory activity”. The IC50 in [17] (read-out: IC50, HIV-1 reverse transcriptase inhibitory activity) is 4 µM; with hepatoma HepG2 cell line, 5.8 µM; in series [21], 1.6 µM. In addition, the mitogenic activity entry with mouse splenocytes [18] is reported as “devoid of mitogenic activity toward mouse splenocytes”. The “SARS proteinase inhibitory activity” value in series [19] is “Neither kale nor B. campestris antifungal peptide demonstrated HIV-1 integrase inhibitory and SARS proteinase inhibitory activities”. In addition, in the series with Fusarium oxysporum [20], the “antifungal activity toward F. oxysporum” value was “antifungal activity toward F. oxysporum”. Besides, the antifungal activity result in the series with fungal species [22] is recorded as “with antifungal activity”.

(Values after publication PMC7115674 (Peptides, 2008).)
